{
  "source": "ChEMBL document CHEMBL5252546",
  "about": "“Salutaxel, a Conjugate of Docetaxel and a Muramyl Dipeptide (MDP) Analogue, Acts as Multifunctional Prodrug That Inhibits Tumor Growth and Metastasis” (J Med Chem, 2018)",
  "key": {"[1]": {"assay": "Toxicity in BALB/c mouse injected with mouse 4T1 cells assessed as body weight loss at 5.7 mg/kg,iv administrated once per week for 4 weeks", "format": "organism-based", "conditions": "in vivo, 672 h"}, "[2]": {"assay": "Toxicity in BALB/c mouse xenografted with human NCI-H1975 cells assessed as body weight loss at 5.7 mg/kg,iv administrated once per week for 3 weeks", "format": "organism-based", "conditions": "in vivo, 504 h", "method_in_brief": "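Nude BALB/c nu/nu mice received subcutaneous human tumour cells into the right flank. Dosing started at mean tumour volume of 100–120 mm3, iv once weekly for 3 weeks; the taxane arm was an equimolar control. Body weight and overt side effects were monitored. Mean ± SEM, n = 8.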"}, "4T1 [3]": {"test_system": "4T1", "assay": "Antitumor activity against mouse 4T1 cells xenografted with BALB/c mouse assessed as decrease in lung metastasis at 5.7 mg/kg,iv administrated once per week for 4 weeks", "format": "functional, organism-based", "method_in_brief": "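4T1 cells injected into mammary fat pads of BALB/c mice. Dosing iv once per week for 4 weeks, saline vehicle; single-agent arms were given alone or with the peptide component (5b or 6). Endpoints were body weight, tumour volume, tumour weight, lung metastatic nodule count and lung metastasis score. Mean ± SEM, n = 10; ANOVA and Student's t test.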"}, "[4]": {"assay": "Toxicity in BALB/c mouse xenografted with mouse 4T1 cells assessed as decrease in body weight at 5.7 mg/kg,iv administrated with doxorubicin combination once per week for 4 weeks", "format": "organism-based", "conditions": "in vivo, 672 h", "method_in_brief": "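4T1 mammary fat-pad model in BALB/c mice. Doxorubicin (4 mg/kg) was given alone or co-administered with the conjugate or its parent taxane, with iv saline vehicle. Readouts were body weight, tumour volume, tumour weight, lung metastatic nodules and lung metastasis score. Mean ± SEM, n = 10; ANOVA and Student's t test.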"}, "4T1 [5]": {"test_system": "4T1", "assay": "Antitumor activity against mouse 4T1 cells implanted in BALB/c mouse assessed as decrease in tumor MMP2 expression level at 5.7 mg/kg,iv administrated once per week for 4 weeks by western blot assay", "format": "functional, organism-based", "method_in_brief": "(§1)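 4T1 cells injected into mammary fat pads of BALB/c mice. Saline vehicle or test article given iv once weekly for 4 weeks. Spleen, lung and tumor lysates immunoblotted for MMP2/MMP9 with β-actin as loading control. Bands averaged over five mice per group, representative of two independent experiments.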"}, "4T1 [6]": {"test_system": "4T1", "assay": "Antitumor activity against mouse 4T1 cells implanted in BALB/c mouse assessed as decrease in tumor MMP9 expression level at 5.7 mg/kg,iv administrated once per week for 4 weeks by western blot assay", "format": "functional, organism-based", "method_in_brief": "as §1"}, "4T1 [7]": {"test_system": "4T1", "assay": "Antitumor activity against mouse 4T1 cells implanted in BALB/c mouse assessed as increase in tumor NOD1 expression level at 5.7 mg/kg,iv administrated once per week for 4 weeks by western blot assay", "format": "functional, organism-based", "method_in_brief": "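Tumour-bearing BALB/c mice (4T1 cells into mammary fat pad) given iv saline vehicle or test agents once weekly for 4 weeks. Tumours excised and probed by western blot for MMP9, MMP2 and NOD1, β-actin as loading control. Bands averaged over five mice per group; representative of two independent experiments.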"}, "in vivo": {"assay": "in vivo", "conditions": "mouse, plasma, iv, 5.7 mg/kg"}, "[8]": {"assay": "Tmax in mouse plasma implanted with mouse 4T1 cells at 10 mg/kg,iv measured upto 72 hrs", "format": "ADME, organism-based"}, "[9]": {"assay": "Drug metabolism in rat plasma assessed as metabolite MDA-205 formation at 4 mg/kg,iv measured after 24 hrs", "format": "ADME, organism-based", "conditions": "in vivo"}, "[10]": {"assay": "Toxicity in HaM/ICR mouse assessed as effect on motor autonomic activity at 5 to 20 mg/kg,iv", "format": "organism-based", "conditions": "in vivo, dose 5-20 mg/kg"}, "[11]": {"assay": "Prodrug conversion in mouse plasma implanted with mouse 4T1 cells assessed as half life of docetaxel at 4 mg/kg,iv measured upto 72 hrs", "format": "ADME, organism-based", "conditions": "in vivo"}, "[12]": {"assay": "Drug distribution in rat lung at 4 mg/kg,iv measured by 0.25 hrs", "format": "ADME, organism-based", "conditions": "in vivo", "method_in_brief": "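Rats received 4 mg/kg iv. Parent drug and released docetaxel were assayed in tissues and plasma from the first sampling at 0.25 h to 24 h. The lower limit of quantitation was 200 ng/g.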"}, "[13]": {"assay": "Drug concentration in plasma of rat assessed as docetaxel concentration at 2 to 8 mg/kg,iv measured upto 24 hrs", "format": "ADME, organism-based", "conditions": "in vivo, dose 2-8 mg/kg", "method_in_brief": "(§2)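 Rats were given a single iv injection at 2, 4 or 8 mg/kg. Plasma parent drug and released docetaxel were followed over time. Cmax, Tmax, AUC, MRT, t1/2, CL and Vss were reported for males, females and all animals combined.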"}, "[14]": {"assay": "Clearance in male Beagle dog at 4 mg/kg,iv measured upto 24 hrs", "format": "ADME, organism-based, Canis lupus familiaris", "conditions": "in vivo", "method_in_brief": "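Beagle dogs were given a single iv infusion at 1, 2 or 4 mg/kg. Plasma parent drug and released docetaxel were followed over time. Cmax, Tmax, AUC, MRT, t1/2, CL and Vss were reported by sex and for all dogs combined.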"}, "[15]": {"assay": "Clearance in female rat at 2 mg/kg,iv measured upto 24 hrs", "format": "ADME, organism-based", "conditions": "in vivo", "method_in_brief": "as §2"}, "[16]": {"assay": "Half life in Beagle dog at 4 mg/kg,iv measured upto 24 hrs", "format": "ADME, organism-based, Canis lupus familiaris", "conditions": "in vivo"}, "[17]": {"assay": "Half life in male Beagle dog at 4 mg/kg,iv measured upto 24 hrs", "format": "ADME, organism-based, Canis lupus familiaris", "conditions": "in vivo"}, "[18]": {"assay": "AUC (0-t) in female rat at 8 mg/kg,iv measured upto 24 hrs", "format": "ADME, organism-based", "design": "dose 8 mg/kg, time < 24 hrs, route iv", "conditions": "in vivo", "method_in_brief": "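Single iv dose: rats 2, 4 or 8 mg/kg by intravenous injection; Beagle dogs 1, 2 or 4 mg/kg by intravenous infusion. Plasma concentration–time data were analysed by sex and pooled. Reported parameters: Cmax, Tmax, AUC0−t, AUC0−∞, MRT0−∞, t1/2, CL, Vss, given as mean ± SD.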"}, "4T1 [19]": {"test_system": "4T1", "assay": "Antitumor activity against mouse 4T1 cells xenografted with BALB/c mouse assessed as inhibition of tumor growth at 20 mg/kg,iv administrated once per week for 4 weeks", "format": "functional", "conditions": "4T1, 672 h", "method_in_brief": "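4T1 cells injected into the mammary fat pad of BALB/c mice; iv saline vehicle or 5, 10 or 20 mg/kg once weekly for 4 weeks; body weight, tumour volume, tumour weight, lung metastatic nodule count and metastasis score recorded; n = 10, mean ± SEM, ANOVA and Student's t test.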"}, "[20]": {"assay": "Toxicity in BALB/c mouse xenografted with human HCT-116 cells assessed as side effects at 10 mg/kg,iv administrated once per week for 3 weeks", "format": "organism-based", "conditions": "in vivo, 504 h"}, "[21]": {"assay": "Toxicity in Beagle dog assessed as effect on respiratory frequency at 1 to 4 mg/kg,iv", "format": "organism-based, Canis lupus familiaris", "conditions": "in vivo, dose 1-4 mg/kg"}, "[22]": {"assay": "Drug metabolism in rat hepatocytes assessed as docetaxel metabolite formation at 20 uM incubated for 180 mins", "format": "ADME, cell-based, Hepatocyte", "conditions": "3 h"}, "[23]": {"assay": "Stability in mouse plasma assessed as compound remaining at 1 uM incubated for 6 hrs", "format": "ADME, cell-free"}, "COLO 205": {"test_system": "COLO 205", "assay": "Antiproliferative activity against human COLO 205 cells assessed inhibition of cell growth incubated for 72 hrs by SRB assay", "format": "functional, cell-based", "conditions": "COLO 205, 72 h"}, "4T1 [24]": {"test_system": "4T1", "assay": "Antitumor activity against mouse 4T1 cells implanted in BALB/c mouse assessed as decrease in serum IL-6 level at 10 mg/kg,iv administrated once per week for 4 weeks by ELISA", "format": "functional, organism-based", "method_in_brief": "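4T1 fat-pad model in BALB/c mice, iv 5–20 mg/kg once weekly for 4 weeks, with vehicle and naive groups; serum MMP9, TIMP-1, IL-6 and S100A9 measured by mouse ELISA kits.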"}},
  "note": "Activity calls are given as the source filed them. The rule behind the calls is not given here.",
  "data": [
    {"smiles": "CC(=O)O[C@@]12CO[C@@H]1C[C@H](O)[C@@]1(C)C(=O)[C@H](O)C3=C(C)[C@@H](OC(=O)[C@H](O)[C@@H](NC(=O)OC(C)(C)C)c4ccccc4)C[C@@](O)([C@@H](OC(=O)c4ccccc4)[C@H]21)C3(C)C", "note": "[DOCETAXEL ANHYDROUS]", "values": [
      {"measurement": "Activity", "setting": "[1]", "value": "Non-Toxic"},
      {"measurement": "Activity", "setting": "[2]", "value": "Non-Toxic"},
      {"measurement": "Activity", "setting": "4T1 [3]", "value": "Active"},
      {"measurement": "Activity", "setting": "[4]", "value": "Toxic"},
      {"measurement": "Activity", "setting": "4T1 [5]", "value": "inactive"},
      {"measurement": "Activity", "setting": "4T1 [6]", "value": "inactive"},
      {"measurement": "Activity", "setting": "4T1 [7]", "value": "inactive"},
      {"measurement": "AUC(0-t) at 72 h", "setting": "in vivo", "value": 2240, "unit": "nM·h"}
    ]},
    {"smiles": "CC(=O)O[C@@]12CO[C@@H]1C[C@H](O)[C@@]1(C)C(=O)[C@H](O)C3=C(C)[C@@H](OC(=O)[C@H](OC(=O)CCC(=O)NCCCC[C@H](NC(=O)CC[C@@H](NC(=O)[C@H](C)NC(=O)/C=C/c4ccc(F)cc4Cl)C(N)=O)C(=O)O)[C@@H](NC(=O)OC(C)(C)C)c4ccccc4)C[C@@](O)([C@@H](OC(=O)c4ccccc4)[C@H]21)C3(C)C", "values": [
      {"measurement": "Tmax", "setting": "[8]", "value": 1.8, "unit": "min"},
      {"measurement": "Drug metabolism", "setting": "[9]", "value": "Metabolite_Detected"},
      {"measurement": "Activity", "setting": "[10]", "value": "Non-Toxic"},
      {"measurement": "t1/2", "setting": "[11]", "value": 178, "unit": "min"},
      {"measurement": "Drug uptake", "setting": "[12]", "value": "Active"},
      {"measurement": "Drug uptake", "setting": "[13]", "value": 0.79, "unit": "%"},
      {"measurement": "clearance", "setting": "[14]", "value": 0.274, "unit": "L/h/kg"},
      {"measurement": "clearance", "setting": "[15]", "value": 0.464, "unit": "L/h/kg"},
      {"measurement": "half-life", "setting": "[16]", "value": 35.5, "unit": "min"},
      {"measurement": "half-life", "setting": "[17]", "value": 36.6, "unit": "min"},
      {"measurement": "AUC(0-t) at 24 h", "setting": "[18]", "value": 39.3, "unit": "µg·h/mL"},
      {"measurement": "inhibition in vivo at 20 mg/kg", "setting": "4T1 [19]", "value": 57.2, "unit": "%"},
      {"measurement": "Activity", "setting": "[20]", "value": "Non-Toxic"},
      {"measurement": "Activity", "setting": "[21]", "value": "Non-Toxic"},
      {"measurement": "Drug metabolism", "setting": "[22]", "value": "Metabolite_Detected"},
      {"measurement": "Stability", "setting": "[23]", "value": "Stable"},
      {"measurement": "IC50", "setting": "COLO 205", "value": 0.0163, "unit": "µM"},
      {"measurement": "Activity", "setting": "4T1 [24]", "value": "Active"}
    ]}
  ]
}
